According to ChEMBL document CHEMBL1157505, “Design and in vitro characterization of highly sst2-selective somatostatin antagonists suitable for radiotargeting” (J Med Chem, 2008):
pIC50: −log10 of the molar value. Activity calls are given as the source filed them. The calls are words filed in the database; no cut-off is given here.

Tests used:
[1] = biological target: T1, Somatostatin receptor type 2 (Homo sapiens, UniProt P30874); assay: Antagonist activity at T7 epitope tagged human cloned sst2 expressed in HEK293 cells assessed as intracellular calcium release upto 10 uM; format: functional, cell-based
T1 sequence (P30874 whole entry): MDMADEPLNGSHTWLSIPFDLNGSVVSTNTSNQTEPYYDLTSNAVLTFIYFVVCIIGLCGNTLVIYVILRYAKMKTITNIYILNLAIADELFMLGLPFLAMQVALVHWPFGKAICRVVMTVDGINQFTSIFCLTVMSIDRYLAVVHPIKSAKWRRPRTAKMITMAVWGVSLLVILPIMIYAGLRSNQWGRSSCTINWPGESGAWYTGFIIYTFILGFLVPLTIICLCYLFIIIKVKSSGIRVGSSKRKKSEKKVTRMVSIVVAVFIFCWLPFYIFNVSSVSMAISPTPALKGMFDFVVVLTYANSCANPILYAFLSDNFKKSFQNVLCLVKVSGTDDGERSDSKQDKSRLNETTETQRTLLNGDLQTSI
Summary of the method: (§1)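 HEK-sst2 cells seeded on poly-D-lysine, cultured 1 day, loaded with Fluo-4NW dye (assay buffer HBSS/20 mM HEPES, 2.5 mM probenecid) 30 min 37 °C plus 30 min RT. Analogues alone up to 10 μM, or [Tyr3]-octreotide with 100-fold excess analogue; fluorescence (ex 485/em 520 nm) recorded 60 s at RT; percentage of ionomycin (25 μM) maximum over baseline; ≥3 experiments in triplicate.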

[2] = biological target: T1, Somatostatin receptor type 2; assay: Antagonist activity at T7 epitope tagged human cloned sst2 receptor expressed in HEK293 cells assessed as inhibition of [Tyr3]octreotide-induced receptor internalization upto 10 uM; format: functional, cell-based
Summary of the method: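 Surface T7-tagged sst2 on HEK-sst2 cells labelled with anti-T7 antibody 2 h RT in DMEM-LH, then cells exposed 30 min at 37 °C to analogue (alone up to 10 μM or with [Tyr3]-octreotide), fixed in 3% paraformaldehyde, probed with HRP anti-mouse IgG, ABTS read at OD405; surface receptor as % of untreated; mean ± SEM, three experiments in duplicate.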

[3] = biological target: T1, Somatostatin receptor type 2; assay: Antagonist activity at T7 epitope tagged human cloned sst2 expressed in HEK293 cells assessed as [Tyr3]octreotide-induced intracellular calcium release upto 10 uM; format: functional, cell-based; summary of the method: as §1
[4] = biological target: T1, Somatostatin receptor type 2; assay: Displacement of [125I][LTT]SRIF28 from human cloned sst2 receptor by autoradiography
[5] = biological target: Somatostatin receptor type 5 (Homo sapiens, UniProt P35346); assay: Displacement of [125I][LTT]SRIF28 from human cloned sst5 receptor by autoradiography
Sequence of Somatostatin receptor type 5 (P35346 whole entry): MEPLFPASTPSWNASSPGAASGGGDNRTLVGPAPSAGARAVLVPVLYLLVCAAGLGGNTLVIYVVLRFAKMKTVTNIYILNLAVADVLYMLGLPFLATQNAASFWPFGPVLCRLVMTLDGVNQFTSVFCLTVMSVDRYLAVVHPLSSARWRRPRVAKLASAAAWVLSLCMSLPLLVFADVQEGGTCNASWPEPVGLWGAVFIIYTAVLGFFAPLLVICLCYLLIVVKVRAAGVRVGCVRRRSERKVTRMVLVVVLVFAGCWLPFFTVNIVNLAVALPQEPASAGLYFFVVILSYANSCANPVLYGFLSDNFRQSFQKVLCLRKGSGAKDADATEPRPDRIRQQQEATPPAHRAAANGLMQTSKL

[6] = biological target: Somatostatin receptor type 3 (Homo sapiens, UniProt P32745); assay: Displacement of [125I][LTT]SRIF28 from human cloned sst3 receptor by autoradiography
Sequence of Somatostatin receptor type 3 (P32745 whole entry): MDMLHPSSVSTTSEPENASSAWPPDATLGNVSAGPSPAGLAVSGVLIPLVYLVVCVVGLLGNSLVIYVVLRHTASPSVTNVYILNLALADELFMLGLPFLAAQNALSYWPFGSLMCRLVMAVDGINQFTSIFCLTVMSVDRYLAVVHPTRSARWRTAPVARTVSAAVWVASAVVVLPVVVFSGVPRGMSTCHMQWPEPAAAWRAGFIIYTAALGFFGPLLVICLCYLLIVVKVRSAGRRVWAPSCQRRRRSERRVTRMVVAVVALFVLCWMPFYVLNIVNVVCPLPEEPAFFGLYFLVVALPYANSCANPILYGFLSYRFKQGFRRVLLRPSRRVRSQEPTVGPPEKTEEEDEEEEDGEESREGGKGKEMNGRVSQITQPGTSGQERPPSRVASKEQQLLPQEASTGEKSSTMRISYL

[7] = biological target: Somatostatin receptor type 1 (Homo sapiens, UniProt P30872); assay: Displacement of [125I][LTT]SRIF28 from human cloned sst1 receptor by autoradiography
Sequence of Somatostatin receptor type 1 (P30872 whole entry): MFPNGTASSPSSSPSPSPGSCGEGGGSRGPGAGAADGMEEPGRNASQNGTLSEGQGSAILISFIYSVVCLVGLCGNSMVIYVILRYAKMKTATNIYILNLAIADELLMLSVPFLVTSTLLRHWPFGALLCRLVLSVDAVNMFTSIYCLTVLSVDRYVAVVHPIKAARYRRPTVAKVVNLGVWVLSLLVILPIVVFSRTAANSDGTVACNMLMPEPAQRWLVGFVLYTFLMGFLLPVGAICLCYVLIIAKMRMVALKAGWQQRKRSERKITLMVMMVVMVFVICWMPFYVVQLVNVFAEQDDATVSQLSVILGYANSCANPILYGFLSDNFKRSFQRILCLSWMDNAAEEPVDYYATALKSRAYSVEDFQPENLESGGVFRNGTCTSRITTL

[8] = biological target: Somatostatin receptor type 4 (Homo sapiens, UniProt P31391); assay: Displacement of [125I][LTT]SRIF28 from human cloned sst4 receptor by autoradiography
Sequence of Somatostatin receptor type 4 (P31391 whole entry): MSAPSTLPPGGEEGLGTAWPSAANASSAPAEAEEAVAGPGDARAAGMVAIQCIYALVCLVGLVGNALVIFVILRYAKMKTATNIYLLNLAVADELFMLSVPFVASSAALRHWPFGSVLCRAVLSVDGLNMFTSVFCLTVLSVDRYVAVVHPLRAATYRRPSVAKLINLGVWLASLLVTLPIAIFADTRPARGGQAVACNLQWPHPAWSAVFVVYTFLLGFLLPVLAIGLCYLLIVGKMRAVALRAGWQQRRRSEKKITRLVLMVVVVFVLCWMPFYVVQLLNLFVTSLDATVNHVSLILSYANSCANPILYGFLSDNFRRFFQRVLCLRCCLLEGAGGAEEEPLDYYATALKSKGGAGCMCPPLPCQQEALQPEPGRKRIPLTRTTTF

| Activity [1] | Activity [2] | Activity [3] | pIC50 [4] | pIC50 [5] | pIC50 [6] | pIC50 [7] | pIC50 [8] | SMILES |
| --- | --- | --- | --- | --- | --- | --- | --- | --- |
| inactive | Active | – | – | – | – | – | – | C[C@@H](O)[C@@H]1NC(=O)[C@H](CCCCN)NC(=O)[C@@H](Cc2c[nH]c3ccccc23)NC(=O)[C@H](N(C)C(=O)c2ccccc2)NC(=O)[C@H](NC(=O)[C@H](N)Cc2ccc(Cl)cc2)CSSC[C@@H](C(=O)N[C@@H](Cc2ccc3ccccc3c2)C(N)=O)NC1=O |
| inactive | Active | Active | – | – | – | – | – | C[C@@H](O)[C@@H]1NC(=O)[C@H](CCCCN)NC(=O)[C@@H](Cc2c[nH]c3ccccc23)NC(=O)[C@H](Cc2ccc(O)cc2)NC(=O)[C@H](NC(=O)[C@@H](Cc2ccc([N+](=O)[O-])cc2)NC(=O)CN2CCN(CC(=O)O)CCN(CC(=O)O)CCN(CC(=O)O)CC2)CSSC[C@@H](C(=O)N[C@H](Cc2ccc(O)cc2)C(N)=O)NC1=O |
| – | – | – | 7.57 | 6.49 | 6.79 | < 6.00 | < 6.00 | C[C@@H](O)[C@@H]1NC(=O)[C@H](CCCCN)NC(=O)[C@@H](Cc2c[nH]c3ccccc23)NC(=O)[C@H](Cc2ccc(NC(N)=O)cc2)NC(=O)[C@H](NC(=O)[C@@H](N)Cc2ccc(Cl)cc2)CSSC[C@@H](C(=O)N[C@@H](Cc2ccc(NC(=O)[C@@H]3CC(=O)NC(=O)N3)cc2)C(N)=O)NC1=O |
| – | – | – | 8.92 | < 6.00 | < 6.00 | < 6.00 | 6.34 | C[C@@H](O)[C@@H]1NC(=O)[C@H](CCCCN)NC(=O)[C@@H](Cc2c[nH]c3ccccc23)NC(=O)[C@H](Cc2ccc(O)c(I)c2)NC(=O)[C@H](NC(=O)[C@H](Cc2ccc([N+](=O)[O-])cc2)NC(=O)CN2CCN(CC(=O)O)CCN(CC(=O)O)CCN(CC(=O)O)CC2)CSSC[C@@H](C(=O)N[C@H](Cc2ccc(O)cc2)C(N)=O)NC1=O |
| inactive | Active | Active | – | – | – | – | – | C[C@@H](O)[C@@H]1NC(=O)[C@H](CCCCN)NC(=O)[C@@H](Cc2c[nH]c3ccccc23)NC(=O)[C@H](Cc2ccc(NC(N)=O)cc2)NC(=O)[C@H](NC(=O)[C@H](N)Cc2ccc(Cl)cc2)CSSC[C@@H](C(N)=O)NC1=O |
| inactive | Active | – | – | – | – | – | – | CC(=O)N[C@H](Cc1ccc([N+](=O)[O-])cc1)C(=O)N[C@@H]1CSSC[C@@H](C(=O)N[C@H](Cc2ccc(O)cc2)C(N)=O)NC(=O)[C@H]([C@@H](C)O)NC(=O)[C@H](CCCCN)NC(=O)[C@@H](Cc2c[nH]c3ccccc23)NC(=O)[C@H](Cc2ccc(O)cc2)NC1=O |
| – | – | – | 7.40 | 6.05 | 7.06 | < 6.00 | 6.14 | C[C@@H](O)[C@@H]1NC(=O)[C@H](CCCCN)NC(=O)[C@@H](Cc2c[nH]c3ccccc23)NC(=O)[C@H](Cc2ccc(NC(N)=O)cc2)NC(=O)[C@H](NC(=O)[C@H](Cc2ccc(Cl)cc2)NC(=O)CCOCCOCCOCCNC(=O)CN2CCN(CC(=O)O)CCN(CC(=O)O)CCN(CC(=O)O)CC2)CSSC[C@@H](C(=O)N[C@@H](Cc2ccc3ccccc3c2)C(N)=O)NC1=O |
| – | – | – | 8.57 | < 6.00 | 6.35 | < 6.00 | < 6.00 | C[C@@H](O)[C@@H]1NC(=O)[C@H](CCCCN)NC(=O)[C@@H](Cc2ccc(NC(N)=O)cc2)NC(=O)[C@H](Cc2ccc(NC(=O)[C@@H]3CC(=O)NC(=O)N3)cc2)NC(=O)[C@H](NC(=O)[C@@H](N)Cc2ccc([N+](=O)[O-])cc2)CSSC[C@@H](C(=O)N[C@@H](Cc2ccc3ccccc3c2)C(N)=O)NC1=O |
| inactive | Active | Active | – | – | – | – | – | C[C@@H](O)[C@@H]1NC(=O)[C@H](CCCCN)NC(=O)[C@@H](Cc2c[nH]c3ccccc23)NC(=O)[C@H](Cc2ccc(NC(N)=O)cc2)NC(=O)[C@H](NC(=O)[C@@H](Cc2ccc(Cl)cc2)NC(=O)CCNC(=O)CN2CCN(CC(=O)O)CCN(CC(=O)O)CCN(CC(=O)O)CC2)CSSC[C@@H](C(=O)N[C@@H](Cc2ccc3ccccc3c2)C(N)=O)NC1=O |
| inactive | Active | Active | – | – | – | – | – | C[C@@H](O)[C@@H]1NC(=O)[C@H](CCCCN)NC(=O)[C@@H](Cc2c[nH]c3ccc(F)cc23)NC(=O)[C@H](Cc2ccc(NC(N)=O)cc2)NC(=O)[C@H](NC(=O)[C@H](N)Cc2ccc(Cl)cc2)CSSC[C@@H](C(=O)N[C@@H](Cc2ccc3ccccc3c2)C(N)=O)NC1=O |
| inactive | Active | Active | – | – | – | – | – | C[C@@H](O)[C@@H]1NC(=O)[C@H](CCCCN)NC(=O)[C@@H](Cc2c[nH]c3ccccc23)NC(=O)[C@H](Cc2ccc(NC(N)=O)cc2)NC(=O)[C@H](NC(=O)[C@H](N)Cc2ccc(Cl)cc2)CSSC[C@@H](C(=O)N[C@@H](Cc2ccc3ccccc3c2)C(N)=O)NC1=O |
| inactive | Active | – | – | – | – | – | – | C[C@@H](O)[C@@H]1NC(=O)[C@H](CCCCN)NC(=O)[C@@H](Cc2ccc(NC(N)=O)cc2)NC(=O)[C@H](Cc2ccc(O)cc2)NC(=O)[C@H](NC(=O)[C@H](N)Cc2ccc([N+](=O)[O-])cc2)CSSC[C@@H](C(=O)N[C@@H](Cc2ccc3ccccc3c2)C(N)=O)NC1=O |
| inactive | Active | Active | – | – | – | – | – | C[C@@H](O)[C@@H]1NC(=O)[C@H](CCCCN)NC(=O)[C@@H](Cc2c[nH]c3ccccc23)NC(=O)[C@H](Cc2ccc(NC(N)=O)cc2)NC(=O)[C@H](NC(=O)[C@@H](Cc2ccc(Cl)cc2)NC(=O)CN2CCN(CC(=O)O)CCN(CC(=O)O)CCN(CC(=O)O)CC2)CSSC[C@@H](C(=O)N[C@@H](Cc2ccc3ccccc3c2)C(N)=O)NC1=O |
| inactive | Active | Active | – | – | – | – | – | C[C@@H](O)[C@@H]1NC(=O)[C@H](CCCCN)NC(=O)[C@@H](Cc2c[nH]c3ccccc23)NC(=O)[C@H](Cc2ccc(O)cc2)NC(=O)[C@H](NC(=O)[C@H](N)Cc2ccc(Cl)cc2)CSSC[C@@H](C(=O)N[C@@H](Cc2ccc3ccccc3c2)C(N)=O)NC1=O |
| inactive | Active | Active | – | – | – | – | – | C[C@@H](O)[C@@H]1NC(=O)[C@H](CCCCN)NC(=O)[C@@H](Cc2ccc(NC(N)=O)cc2)NC(=O)[C@H](Cc2ccc(O)cc2)NC(=O)[C@H](NC(=O)[C@@H](Cc2ccc(Cl)cc2)NC(=O)CN2CCN(CC(=O)O)CCN(CC(=O)O)CCN(CC(=O)O)CC2)CSSC[C@@H](C(=O)N[C@@H](Cc2ccc3ccccc3c2)C(N)=O)NC1=O |
| inactive | Active | Active | – | – | – | – | – | C[C@@H](O)[C@@H]1NC(=O)[C@H](CCCCN)NC(=O)[C@@H](Cc2ccc(NC(N)=O)cc2)NC(=O)[C@H](Cc2ccc(O)cc2)NC(=O)[C@H](NC(=O)[C@@H](Cc2ccc([N+](=O)[O-])cc2)NC(=O)CN2CCN(CC(=O)O)CCN(CC(=O)O)CCN(CC(=O)O)CC2)CSSC[C@@H](C(=O)N[C@@H](Cc2ccc3ccccc3c2)C(N)=O)NC1=O |
| – | – | – | – | < 6.00 | < 6.00 | < 6.00 | < 6.00 | C[C@@H](O)[C@@H]1NC(=O)[C@H](CCCCN)NC(=O)[C@@H](Cc2ccc(NC(N)=O)cc2)NC(=O)[C@H](Cc2ccc(NC(=O)[C@@H]3CC(=O)NC(=O)N3)cc2)NC(=O)[C@H](NC(=O)[C@H](Cc2ccc(Cl)cc2)NC(=O)CN2CCN(CC(=O)O)CCN(CC(=O)O)CCN(CC(=O)O)CC2)CSSC[C@@H](C(=O)N[C@H](Cc2ccc(O)cc2)C(N)=O)NC1=O |
| inactive | Active | – | – | – | – | – | – | C[C@@H](O)[C@@H]1NC(=O)[C@H](CCCCN)NC(=O)[C@@H](Cc2c[nH]c3ccccc23)NC(=O)[C@H](Cc2ccc(NC(N)=O)cc2)NC(=O)[C@H](NC(=O)[C@@H](Cc2ccc(Cl)cc2)NC(=O)CCOCCOCCOCCNC(=O)CN2CCN(CC(=O)O)CCN(CC(=O)O)CCN(CC(=O)O)CC2)CSSC[C@@H](C(=O)N[C@@H](Cc2ccc3ccccc3c2)C(N)=O)NC1=O |
| inactive | Active | Active | – | – | – | – | – | C[C@@H](O)[C@@H]1NC(=O)[C@H](CCCCN)NC(=O)[C@@H](Cc2ccc(NC(N)=O)cc2)NC(=O)[C@H](Cc2ccc(NC(=O)[C@@H]3CC(=O)NC(=O)N3)cc2)NC(=O)[C@H](NC(=O)[C@H](N)Cc2ccc(Cl)cc2)CSSC[C@@H](C(=O)N[C@@H](Cc2ccc3ccccc3c2)C(N)=O)NC1=O |
| inactive | Active | Active | – | – | – | – | – | C[C@@H](O)[C@@H]1NC(=O)[C@H](CCCCN)NC(=O)[C@@H](Cc2ccc(NC(N)=O)cc2)NC(=O)[C@H](Cc2ccc(NC(=O)[C@@H]3CC(=O)NC(=O)N3)cc2)NC(=O)[C@H](NC(=O)[C@@H](Cc2ccc(Cl)cc2)NC(=O)CN2CCN(CC(=O)O)CCN(CC(=O)O)CCN(CC(=O)O)CC2)CSSC[C@@H](C(=O)N[C@@H](Cc2ccc3ccccc3c2)C(N)=O)NC1=O |
| inactive | – | – | – | – | – | – | – | CONC(=O)Nc1ccc(C[C@@H]2NC(=O)[C@H](NC(=O)[C@H](N)Cc3ccc(Cl)cc3)CSSC[C@@H](C(=O)N[C@@H](Cc3ccc4ccccc4c3)C(N)=O)NC(=O)[C@H]([C@@H](C)O)NC(=O)[C@H](CCCCN)NC(=O)[C@@H](Cc3c[nH]c4ccccc34)NC2=O)cc1 |
